≈ marks a conversion by molar mass, not a printed value. Calls of active or inactive are those of the source. No cut-off for these calls is given here.
Legend:
Staphylococcus aureus [1] = assay: Antibacterial activity against Methicillin-sensitive Staphylococcus aureus ATCC 6538 clinical isolates after 18 to 20 hrs in aerobic condition by CLSI protocol based broth microdilution assay; format: functional
[2] = test system: Staphylococcus epidermidis; assay: Antibacterial activity against Staphylococcus epidermidis NRS101 after 18 to 20 hrs in aerobic condition by CLSI-based broth microdilution assay; format: functional
Enterococcus faecalis = assay: Antibacterial activity against vancomycin-resistant Enterococcus faecalis ATCC 51299 clinical isolates after 18 to 20 hrs in aerobic condition by CLSI-based broth microdilution assay; format: functional
Enterococcus faecium [3] = assay: Antibacterial activity against vancomycin-resistant Enterococcus faecium ATCC 700221 clinical isolates after 18 to 20 hrs in aerobic condition by CLSI-based broth microdilution assay; format: functional
Listeria monocytogenes = assay: Antibacterial activity against Listeria monocytogenes ATCC 19111 after 18 to 20 hrs in aerobic condition by CLSI-based broth microdilution assay; format: functional
Streptococcus pneumoniae [4] = assay: Antibacterial activity against cephalosporin-resistant Streptococcus pneumoniae ATCC 51916 clinical isolates after 18 to 20 hrs by CLSI-based broth microdilution assay; format: functional
Clostridioides difficile [5] = assay: Antibacterial activity against Clostridium difficile ATCC BAA 1870 incubated for 48 hrs in anaerobic condition by CLSI-based broth microdilution assay; format: functional; conditions: ATCC BAA 1870, 48 h
Acinetobacter baumannii [6] = assay: Antibacterial activity against Acinetobacter baumannii ATCC 19606 clinical isolates after 18 to 20 hrs in aerobic condition by CLSI-based broth microdilution assay; format: functional; conditions: ATCC 19606 = CIP 70.34 = JCM 6841
Acinetobacter baumannii [7] = assay: Antibacterial activity against Acinetobacter baumannii ATCC BAA 1141 clinical isolates after 18 to 20 hrs in aerobic condition by CLSI-based broth microdilution assay; format: functional
Acinetobacter baumannii [8] = assay: Antibacterial activity against Acinetobacter baumannii NR 17786 clinical isolates after 18 to 20 hrs in aerobic condition by CLSI-based broth microdilution assay; format: functional
Klebsiella pneumoniae [9] = assay: Antibacterial activity against Klebsiella pneumoniae BAA-1706 clinical isolates after 18 to 20 hrs in aerobic condition by CLSI-based broth microdilution assay; format: functional
Klebsiella pneumoniae [10] = assay: Antibacterial activity against Klebsiella pneumoniae BAA-1144 clinical isolates after 18 to 20 hrs in aerobic condition by CLSI-based broth microdilution assay; format: functional
Salmonella enteritidis [11] = assay: Antibacterial activity against Salmonella enteritidis ATCC 13076 clinical isolates after 18 to 20 hrs in aerobic condition by CLSI-based broth microdilution assay; format: functional, Salmonella enterica subsp. enterica serovar Enteritidis; conditions: Salmonella enterica
Escherichia coli [12] = assay: Antibacterial activity against carbapenem-resistant Escherichia coli BAA-2452 clinical isolates after 18 to 20 hrs in aerobic condition by CLSI-based broth microdilution assay; format: functional
Escherichia coli [13] = assay: Antibacterial activity against carbapenem-resistant Escherichia coli BAA-2469 clinical isolates after 18 to 20 hrs in aerobic condition by CLSI-based broth microdilution assay; format: functional
Klebsiella pneumoniae [14] = assay: Antibacterial activity against carbapenem-resistant Klebsiella pneumoniae ATCC BAA-1705 clinical isolates after 18 to 20 hrs in aerobic condition by CLSI-based broth microdilution assay; format: functional
Klebsiella pneumoniae [15] = assay: Antibacterial activity against carbapenem-resistant Klebsiella pneumoniae ATCC BAA-2146 clinical isolates after 18 to 20 hrs in aerobic condition by CLSI-based broth microdilution assay; format: functional
Pseudomonas aeruginosa [16] = assay: Antibacterial activity against carbapenem-resistant Pseudomonas aeruginosa ATCC 1744 clinical isolates after 18 to 20 hrs in aerobic condition by CLSI-based broth microdilution assay; format: functional
Staphylococcus aureus [17] = assay: Antibiofilm activity against methicillin-resistant Staphylococcus aureus NRS384-USA300 clinical isolates assessed as inhibition of biofilm formation at 0.5 times MIC incubated for 24 hrs by crystal violet staining based spectrophotometric method relative to control; format: functional
[18] = Stability in human liver microsomes assessed as compound remaining incubated for 30 mins in presence of NADPH by LC/MS/MS analysis; format: ADME, Microsome; conditions: read-out: Stability
How it was run: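 Two independent runs (1st and 2nd) were done at each time point, and the mean percent remaining is reported. Incubations were run both with and without NADPH. Half-life and intrinsic clearance (Clint) were derived from the time-course data.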

[19] = Intrinsic clearance in human liver microsomes in presence of NADPH by LC/MS/MS analysis; format: ADME, Microsome; conditions: read-out: CLH
[20] = Intrinsic clearance in human liver microsomes in absence of NADPH by LC/MS/MS analysis; format: ADME, Microsome; conditions: read-out: CLH
[21] = Apparent permeability across basolateral to apical side in human Caco2 cells after 2 hrs by LC/MS/MS analysis; format: ADME, cell-based; conditions: Caco-2
[22] = target: T1, Ditrans,polycis-undecaprenyl-diphosphate synthase ((2E,6E)-farnesyl-diphosphate specific) (Escherichia coli (strain K12)) (UniProt P60472); assay: Inhibition of Escherichia coli UPPS using FPP/IPP as substrate preincubated for 30 mins followed by substrates addition and measured after 30 mins by malachite green reagent based assay
T1 sequence (whole entry): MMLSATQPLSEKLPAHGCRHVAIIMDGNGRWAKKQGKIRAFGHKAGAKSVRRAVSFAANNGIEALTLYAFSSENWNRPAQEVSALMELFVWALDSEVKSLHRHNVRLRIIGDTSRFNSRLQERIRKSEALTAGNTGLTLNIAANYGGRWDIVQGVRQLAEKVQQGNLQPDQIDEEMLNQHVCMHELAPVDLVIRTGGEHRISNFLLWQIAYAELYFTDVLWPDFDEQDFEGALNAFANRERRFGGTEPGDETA

[23] = test system: Staphylococcus epidermidis; assay: Ratio of MBC to MIC for Staphylococcus epidermidis NRS101 clinical isolates; format: functional
Enterococcus faecium [24] = assay: Ratio of MBC to MIC for vancomycin-resistant Enterococcus faecium ATCC 700221 clinical isolates; format: functional
Streptococcus pneumoniae [25] = assay: Ratio of MBC to MIC for cephalosporin-resistant Streptococcus pneumoniae ATCC 51916 clinical isolates; format: functional
Streptococcus pneumoniae [26] = assay: Ratio of MBC to MIC for […] Streptococcus pneumoniae ATCC 700677 clinical isolates; format: functional
[27] = test system: Enterobacter cloacae subsp. cloacae; assay: Ratio of MBC to MIC for Enterobacter cloacae subsp. cloacae ATCC BAA-1143 clinical isolates; format: functional
Klebsiella pneumoniae [28] = assay: Ratio of MBC to MIC for Klebsiella pneumoniae BAA-1144 clinical isolates; format: functional
Salmonella enteritidis [29] = assay: Ratio of MBC to MIC for Salmonella enteritidis ATCC 13076 clinical isolates; format: functional, Salmonella enterica subsp. enterica serovar Enteritidis
Salmonella typhimurium = assay: Ratio of MBC to MIC for Salmonella typhimurium ATCC 700720 clinical isolates; format: functional, Salmonella enterica subsp. enterica serovar Typhimurium
Clostridioides difficile [30] = assay: Ratio of MBC to MIC for Clostridium difficile ATCC BAA 1870; format: functional
Escherichia coli [31] = assay: microbe, parasite or virus in culture; conditions: ATCC 1411
Pseudomonas aeruginosa [32] = assay: microbe, parasite or virus in culture; conditions: ATCC 9027

C/C(=N\NC(=N)N)c1cnn(-c2ccc(C#CC3CCCC3)cc2)c1C
MIC (Staphylococcus aureus [1]): 0.5 µg/mL (≈ 1.43 µM) | MIC [2]: 1 µg/mL (≈ 2.87 µM) | MIC (Enterococcus faecalis): 0.5 µg/mL (≈ 1.43 µM) | MIC (Enterococcus faecium [3]): 1 µg/mL (≈ 2.87 µM) | MIC (Listeria monocytogenes): 0.5 µg/mL (≈ 1.43 µM) | MIC (Streptococcus pneumoniae [4]): 1 µg/mL (≈ 2.87 µM) | MIC (Clostridioides difficile [5]): 1 µg/mL (≈ 2.87 µM) | MIC (Acinetobacter baumannii [6]): 4 µg/mL (≈ 11.5 µM) | MIC (Acinetobacter baumannii [7]): 4 µg/mL (≈ 11.5 µM) | MIC (Acinetobacter baumannii [8]): 8 µg/mL (≈ 23 µM) | MIC (Klebsiella pneumoniae [9]): 4 µg/mL (≈ 11.5 µM) | MIC (Klebsiella pneumoniae [10]): 8 µg/mL (≈ 23 µM) | MIC (Salmonella enteritidis [11]): 4 µg/mL (≈ 11.5 µM) | MIC (Escherichia coli [12]): 4 µg/mL (≈ 11.5 µM) | MIC (Escherichia coli [13]): 4 µg/mL (≈ 11.5 µM) | MIC (Klebsiella pneumoniae [14]): 8 µg/mL (≈ 23 µM) | MIC (Klebsiella pneumoniae [15]): 16 µg/mL (≈ 45.9 µM) | MIC (Pseudomonas aeruginosa [16]): 16 µg/mL (≈ 45.9 µM) | inhibition (INH) (Staphylococcus aureus [17]): 31% | remaining at 0.5 h [18]: 92% | microsomal CLint [19]: 35.8 µL/min/mg | microsomal CLint [20]: < 116 µL/min/mg | Papp B→A at 2 h [21]: 0.01 ×10⁻⁶ cm/s | inhibition [22]: inactive | Ratio [23]: <3 | Ratio (Enterococcus faecium [24]): <3 | Ratio (Streptococcus pneumoniae [25]): <3 | Ratio (Streptococcus pneumoniae [26]): <3 | Ratio [27]: > 1 | Ratio (Klebsiella pneumoniae [28]): >=1 | Ratio (Salmonella enteritidis [29]): >=1 | Ratio (Salmonella typhimurium): >=1 | Ratio (Clostridioides difficile [30]): <3 | MIC (Escherichia coli [31]): 8 µg/mL (≈ 23 µM) | MIC (Pseudomonas aeruginosa [32]): 16 µg/mL (≈ 45.9 µM)

From ChEMBL document CHEMBL4334464, “From Phenylthiazoles to Phenylpyrazoles: Broadening the Antibacterial Spectrum toward Carbapenem-Resistant Bacteria” (J Med Chem, 2019)
